# Activity calls are given as the source filed them. The rule behind the calls is not given here.
# Columns and labels:
# Staphylococcus aureus [1] = test: Antimicrobial activity against quinolone and penicillin-resistant Staphylococcus aureus SAR72 after 24 hrs by broth microdilution method; assay type: functional
# Outline: (§1)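 Broth dilution in Mueller Hinton Broth; compounds dissolved in DMSO and diluted in growth medium. […] Drug-free tubes served as growth controls and organism-free tubes as purity controls, with solvent-only controls included. Ciprofloxacin, levofloxacin, moxifloxacin and gemifloxacin were the reference drugs.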
# Bacillus subtilis = test: Antimicrobial activity against Bacillus subtilis ATCC 6633 after 24 hrs by broth microdilution method; assay type: functional; conditions: ATCC 6633, 24 h
# Outline: (§2)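 Broth dilution method. H. influenzae grown in Haemophilus Test Medium, other bacteria in Mueller Hinton Broth. Compounds dissolved in DMSO and diluted in growth medium. Incubated 24 h at 37 °C. MIC is the lowest concentration inhibiting reproduction of the organism. Drug-free tubes served as growth controls, organism-free tubes as purity controls, and solvent-only tubes as controls.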
# Staphylococcus aureus [2] = test: Antimicrobial activity against Staphylococcus aureus ATCC 6538 after 24 hrs by broth microdilution method; assay type: functional; conditions: ATCC 6538, 24 h; outline: as §2
# [3] = system: Staphylococcus epidermidis; test: Antimicrobial activity against Staphylococcus epidermidis ATCC 12228 after 24 hrs by broth microdilution method; assay type: functional; conditions: ATCC 12228, 24 h; outline: as §2
# Staphylococcus aureus [4] = test: Antimicrobial activity against quinolone and penicillin-resistant Staphylococcus aureus SAR4790 after 24 hrs by broth microdilution method; assay type: functional; outline: as §1
# [5] = system: Staphylococcus epidermidis; test: Antimicrobial activity against quinolone and penicillin-resistant Staphylococcus epidermidis SER after 24 hrs by broth microdilution method; assay type: functional; outline: as §1
# Acinetobacter baumannii [6] = test: Antimicrobial activity against Acinetobacter baumannii ATCC 19606 after 24 hrs by broth microdilution method; assay type: functional; conditions: ATCC 19606, 24 h; outline: as §2
# Acinetobacter baumannii [7] = test: Antimicrobial activity against quinolone and penicillin-resistant Acinetobacter baumannii after 24 hrs by broth microdilution method; assay type: functional; outline: as §1
# Escherichia coli [8] = test: Antimicrobial activity against Escherichia coli ATCC 8739 after 24 hrs by broth microdilution method; assay type: functional; conditions: ATCC 8739, 24 h; outline: as §2
# Escherichia coli [9] = test: Antimicrobial activity against quinolone and penicillin-resistant Escherichia coli after 24 hrs by broth microdilution method; assay type: functional; outline: as §1
# Haemophilus influenzae = test: Antimicrobial activity against Haemophilus influenzae ATCC 19418 after 24 hrs by broth microdilution method; assay type: functional; conditions: ATCC 19418, 24 h; outline: as §2
# Pseudomonas aeruginosa [10] = test: Antimicrobial activity against Pseudomonas aeruginosa ATCC 9027 after 24 hrs by broth microdilution method; assay type: functional; conditions: ATCC 9027, 24 h; outline: as §2
# Pseudomonas aeruginosa [11] = test: Antimicrobial activity against quinolone and penicillin-resistant Pseudomonas aeruginosa after 24 hrs by broth microdilution method; assay type: functional; outline: as §1
# [12] = Inhibition of Escherichia coli DNA gyrase-mediated supercoiling of pBR322 using bromothymol blue by electrophoresis
# Outline: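 E. coli gyrase supercoiling of relaxed pBR322 in 35 mM Tris–HCl pH 7.5, 24 mM KCl, 4 mM MgCl2, 2 mM DTT, 1.8 mM spermidine, 1 mM ATP, 6.5% glycerol, 0.1 mg/mL albumin. Incubated 30 min at 37 °C, stopped with chloroform/isoamyl alcohol, run on 1% agarose and gel-quantitated. IC50 is the concentration halving supercoiling versus drug-free control. ≥3 independent experiments.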
# MCF7 [13] = test: Cytotoxicity against human MCF7 cells after 72 hrs by MTT assay; assay type: functional, cell-based; conditions: MCF7, 72 h
# Outline: (§3)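 Cells kept in medium with 2 mM glutamine and 10% FBS at 37 °C, 5% CO2. Compounds dissolved in DMSO just before addition (final ≤0.1% v/v; same solvent in controls). After 72 h exposure, viability read by MTT. Triplicates, ≥3 independent experiments. Dose–response fitted with single or double Hill functions; IC50 extrapolated from curves.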
# A549 = test: Cytotoxicity against human A549 cells after 72 hrs by MTT assay; assay type: functional, cell-based; conditions: A549, 72 h; outline: as §3
# [14] = Cytotoxicity against human HDF after 72 hrs by MTT assay; assay type: cell-based; outline: as §3
# [15] = Inhibition of Escherichia coli DNA topoisomerase-4-mediated decatenation of kinetoplast DNA by electrophoresis
# MCF7 [16] = test: Induction of cell death in human MCF7 cells at 5 uM after 48 hrs using Hoechst 33342/PI staining by microscopy; assay type: functional, cell-based
# Outline: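 MCF-7 cells exposed to compound for 48 h, then stained with Hoechst 33342/PI. Cell death quantified by fluorescence microscopy as percent values. Means of three separate experiments.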
# MCF7 [17] = test: Induction of apoptosis in human MCF7 cells assessed as p53 accumulation after 24 hrs by Western blotting
# MCF7 [18] = test: Induction of apoptosis in human MCF7 cells assessed as caspase-7 activation at 5 uM after 24 hrs by Western blotting
Compound,MIC (Bacillus subtilis) [µg/mL],MIC (Staphylococcus aureus [2]) [µg/mL],MIC [3] [µg/mL],MIC [5],MIC (Acinetobacter baumannii [6]) [µg/mL],MIC (Acinetobacter baumannii [7]),MIC (Escherichia coli [8]) [µg/mL],MIC (Escherichia coli [9]),MIC (Haemophilus influenzae) [µg/mL],MIC (Pseudomonas aeruginosa [10]) [µg/mL],MIC (Pseudomonas aeruginosa [11]),IC50 [12] [µg/mL],IC50 (MCF7 [13]) [µM],IC50 (A549) [µM],IC50 [14] [µM],IC50 [15] [µg/mL],"MIC (Staphylococcus aureus [1]; SAR72, 24 h) [µg/mL]","MIC (Staphylococcus aureus [4]; SAR4790, 24 h) [µg/mL]",also measured
Cc1ccc2c(c1)[nH]c1c2c(F)cc2c(=O)c(C(=O)O)cn(C3CC3)c21,0.07,> 100,> 100,inactive,> 100,inactive,> 100,inactive,> 100,> 100,inactive,3,> 10,> 10,> 10,> 300,–,–,MIC (Staphylococcus aureus [1]): inactive; MIC (Staphylococcus aureus [4]): inactive
Cc1c2ccncc2c(C)c2c1[nH]c1ccccc12 [ELLIPTECINE],–,–,–,–,–,–,–,–,–,–,–,–,1.6,3.4,> 10,–,–,–,–
COc1c(C)cc2c([nH]c3c2c(F)cc2c(=O)c(C(=O)O)cn(C4CC4)c23)c1C,0.07,6,25,> 100 µg/mL,> 100,inactive,> 100,inactive,6,> 100,inactive,> 30,1.7,3,> 10,31,> 100,> 100,–
O=C(O)c1cn(C2CC2)c2c(cc(F)c3c2[nH]c2ccsc23)c1=O,0.003,0.03,0.03,50 µg/mL,3,> 100 µg/mL,1.5,> 100 µg/mL,0.015,50,> 100 µg/mL,1.1,4.4,6.4,> 10,100,12,> 100,–
O=C(O)c1cn(C2CC2)c2c(cc(F)c3c4ccccc4[nH]c32)c1=O,0.015,0.3,0.15,> 100 µg/mL,12,> 100 µg/mL,50,> 100 µg/mL,0.03,> 100,inactive,1.7,3.6,6.4,> 10,35,12,> 100,–
C[C@H]1COc2c(N3CCN(C)CC3)c(F)cc3c(=O)c(C(=O)O)cn1c23.C[C@H]1COc2c(N3CCN(C)CC3)c(F)cc3c(=O)c(C(=O)O)cn1c23.O [LEVOFLOXACIN],0.03,0.07,0.15,> 100 µg/mL,0.15,> 100 µg/mL,–,25 µg/mL,0.15,0.3,50 µg/mL,–,–,–,–,–,25,100,–
COc1c(N2C[C@@H]3CCCN[C@@H]3C2)c(F)cc2c(=O)c(C(=O)O)cn(C3CC3)c12 [MOXIFLOXACIN],0.015,0.03,0.07,50 µg/mL,0.15,50 µg/mL,0.03,–,0.03,0.7,> 100 µg/mL,0.85,–,–,–,5,12,50,–
O=C(O)c1cn(C2CC2)c2cc(N3CCNCC3)c(F)cc2c1=O [CIPROFLOXACIN],0.03,0.3,0.07,100 µg/mL,0.7,> 100 µg/mL,–,–,0.15,0.07,–,0.34,–,–,–,4.6,100,> 100,–
O=C(O)c1cn(C2CC2)c2c(cc(F)c3c4ccc(F)cc4[nH]c32)c1=O,0.003,0.07,0.07,3 µg/mL,12,> 100 µg/mL,25,> 100 µg/mL,0.15,> 100,inactive,1.8,0.8,3.5,> 10,28,1.5,> 100,Activity (MCF7 [16]): Active; Activity (MCF7 [17]): Active; Activity (MCF7 [18]): Active
COc1ccc2c(c1)[nH]c1c2c(F)cc2c(=O)c(C(=O)O)cn(C3CC3)c21,0.07,3,3,> 100 µg/mL,50,> 100 µg/mL,> 100,inactive,1.5,> 100,inactive,4.8,2.4,4.9,> 10,48,> 100,> 100,–
CO/N=C1\CN(c2nc3c(cc2F)c(=O)c(C(=O)O)cn3C2CC2)CC1CN (stereo not given) [GEMIFLOXACIN],0.007,0.015,0.015,50 µg/mL,0.3,100 µg/mL,0.015,50 µg/mL,0.015,0.07,> 100 µg/mL,–,–,–,–,–,6,50,–

# Reference: ChEMBL document CHEMBL1212890, “Synthesis and biological evaluation of tetracyclic fluoroquinolones as antibacterial and anticancer agents” (Bioorg Med Chem, 2010)
